Measured values taken from ChEMBL document CHEMBL1124333, “Prostaglandin photoaffinity probes: synthesis and biological activity of azide-substituted 16-phenoxy- and 17-phenyl-PGF2 alpha prostaglandins” (J Med Chem, 1989).

Columns and labels:
[1] = biological target: T1, Prostaglandin F2-alpha receptor (Bos taurus, UniProt P37289); experiment: Binding potency towards Prostaglandin F2 alpha receptor (competitive binding) with natural [3H]-PGF 2 alpha in bovine corpora lutea plasma membranes (BCLM)
How it was run: (§1)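 Bovine corpora lutea were homogenized in ice-cold 10 mM Tris-HCl pH 7.0 with 250 mM sucrose, 1 mM CaCl2, BSA, indomethacin, DTT and protease inhibitors. Membranes were pelleted at 17339g and resuspended at about 1-2 mg protein/mL. They were diluted 1:1 with serum-free culture medium and incubated 90 min, to equilibrium, with [3H]PGF2α and competitor.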

[2] = Relative ratio in comparison with PGF2-alpha in bovine corpus lutea membranes; format: cell membranes
[3] = Relative ratio in comparison with PGF2-alpha in ovine luteal cells; format: cell-based
[4] = Relative ratio in comparison with PGF2-alpha
[5] = biological target: T1, Prostaglandin F2-alpha receptor; experiment: Binding potency towards PGF-2 alpha receptor (competitive binding) with natural [3H]-PGF 2 alpha in bovine corpora lutea plasma membranes (BCLM); how it was run: as §1

T1 sequence (P37289 whole entry): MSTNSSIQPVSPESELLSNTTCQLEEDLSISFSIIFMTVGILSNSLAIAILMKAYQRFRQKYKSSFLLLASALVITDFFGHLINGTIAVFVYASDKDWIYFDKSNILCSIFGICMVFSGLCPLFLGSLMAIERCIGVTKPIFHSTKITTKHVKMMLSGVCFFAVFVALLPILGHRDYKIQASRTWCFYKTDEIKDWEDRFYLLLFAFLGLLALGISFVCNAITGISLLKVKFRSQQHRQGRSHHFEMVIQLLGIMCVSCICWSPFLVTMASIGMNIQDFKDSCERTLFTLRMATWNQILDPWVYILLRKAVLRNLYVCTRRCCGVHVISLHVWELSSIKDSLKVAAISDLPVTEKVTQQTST

Row | SMILES | IC50 [1] | Ratio [2] | Ratio [3] | Ratio [4] | IC50 [5]
1 | [N-]=[N+]=Nc1ccc(OC[C@H](O)/C=C/[C@@H]2[C@@H](C/C=C\CCCC(=O)O)[C@@H](O)C[C@H]2O)c(O)c1 | 120 µM | 860 |  |  | 
2 | [N-]=[N+]=Nc1ccc(CC[C@H](O)/C=C/[C@@H]2[C@@H](C/C=C\CCCC(=O)O)[C@@H](O)C[C@H]2O)c(O)c1 | 220 µM | 1600 | 140 |  | 
3 | [N-]=[N+]=Nc1ccc(CC[C@H](O)/C=C/[C@@H]2[C@@H](C/C=C\CCCC(=O)O)[C@@H](O)C[C@H]2O)cc1I | 7 µM | 50 | 8.1 |  | 
4 | [N-]=[N+]=Nc1ccc(CC[C@@H](O)/C=C/[C@@H]2[C@@H](C/C=C\CCCC(=O)O)[C@@H](O)C[C@H]2O)cc1I | 68 µM |  |  | 490 | 
5 | COC(=O)CCC/C=C\C[C@@H]1C(/C=C/[C@@H](O)CCc2ccccc2)[C@H](O)C[C@@H]1O (stereo not given in full) |  | 14 |  |  | 2 µM
6 | [N-]=[N+]=Nc1cc(O)cc(OC[C@H](O)/C=C/[C@@H]2[C@@H](C/C=C\CCCC(=O)O)[C@@H](O)C[C@H]2O)c1 |  |  | 250 |  | 
7 | COC(=O)CCC/C=C\C[C@@H]1C(/C=C/[C@H](O)CCc2ccccc2)[C@H](O)C[C@@H]1O (stereo not given in full) |  | 360 |  |  | 50 µM
